Assay results as given in ChEMBL document CHEMBL3627702, “Navigating CYP1A Induction and Arylhydrocarbon Receptor Agonism in Drug Discovery. A Case History with S1P1 Agonists” (J Med Chem, 2015).

What was measured:
CYP1A2 [1] = target: T1, CYP1A2 (Homo sapiens, UniProt P05177); assay: Induction of CYP1A2-mediated 7-ethoxyresorufin O-deethylase activity in human hepatocytes at 5 uM after 10 mins by fluorescence assay relative to control; assay type: ADME, cell-based, Hepatocyte; conditions: probe 7-ethoxyresorufin, read-out: FC
T1 sequence (P05177 whole entry): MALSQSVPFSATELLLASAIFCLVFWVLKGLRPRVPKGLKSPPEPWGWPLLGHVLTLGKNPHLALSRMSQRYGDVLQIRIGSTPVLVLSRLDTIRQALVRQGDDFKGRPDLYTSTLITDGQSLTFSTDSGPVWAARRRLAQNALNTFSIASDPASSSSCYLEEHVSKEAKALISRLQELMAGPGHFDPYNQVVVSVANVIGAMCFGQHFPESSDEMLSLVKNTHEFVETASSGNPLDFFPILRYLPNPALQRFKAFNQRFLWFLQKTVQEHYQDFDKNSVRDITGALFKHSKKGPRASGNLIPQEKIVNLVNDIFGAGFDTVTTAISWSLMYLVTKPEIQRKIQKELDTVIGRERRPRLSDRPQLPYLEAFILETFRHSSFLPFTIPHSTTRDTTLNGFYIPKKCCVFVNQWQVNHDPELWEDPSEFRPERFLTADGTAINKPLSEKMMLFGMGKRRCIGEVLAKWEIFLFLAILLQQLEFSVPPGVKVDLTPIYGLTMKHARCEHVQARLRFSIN
Method in brief: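 Human hepatocytes were treated for 48 h (re-dosed at 24 h), washed, then incubated with 0.5 μM ethoxyresorufin in serum-free medium for 10 min at 37 °C. Resorufin fluorescence read at Ex 530/Em 590 nm. Rate in fluorescence units/min expressed as fold over solvent control.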

CYP1A2 [2] = assay: Induction of CYP1A2 mRNA expression in human hepatocytes at 10 uM relative to control; assay type: ADME, cell-based, Hepatocyte; conditions: read-out: FC
CYP1A2 [3] = assay: Induction of CYP1A2 mRNA expression in rat hepatic microsomes at 30 mg/kg, po QD for 7 days relative to control; assay type: ADME, organism-based, Liver; conditions: read-out: FC
Method in brief: (§1)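 Male rats dosed orally once daily for 7 days. Hepatic mRNA measured by Taqman and expressed as fold induction versus control animals.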

CYP1A1 [4] = assay: Induction of CYP1A1 mRNA expression in rat hepatic microsomes at 30 mg/kg, po QD for 7 days relative to control; assay type: ADME, organism-based, Liver; conditions: read-out: FC; method in brief: as §1
CYP1A2 [5] = assay: (§2) Induction of CYP1A2 mRNA expression in rat hepatocytes at 10 uM by Taqman analysis relative to control; assay type: ADME, cell-based, Hepatocyte; conditions: read-out: FC
CYP1A1 [6] = assay: (§3) Induction of CYP1A1 mRNA expression in rat hepatocytes at 10 uM by Taqman analysis relative to control; assay type: ADME, cell-based, Hepatocyte; conditions: read-out: FC
Rattus norvegicus [7] = assay: Induction of CYP1A2 gene expression in rat hepatic microsomes at 30 to 300 mg/kg, po QD for 7 days; assay type: ADME, organism-based, Liver; conditions: 168 h
Method in brief: (§4)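 Rats dosed orally once daily for 7 days at 30–300 mg/kg/day, depending on compound. Hepatic AhR-panel gene mRNA (Cyp1a, Nqo1, Ephx1) measured and expressed as fold induction versus control animals.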

CYP1A1 [8] = assay: Induction of CYP1A1 gene expression in rat hepatic microsomes at 30 to 300 mg/kg, po QD for 7 days; assay type: ADME, organism-based, Liver; conditions: read-out: FC
Method in brief: (§5)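 Rats received oral doses daily for 7 days: 30 and 100 mg/kg, or 30, 100 and 300 mg/kg, depending on compound. Hepatic CYP1A1 mRNA was expressed as fold induction versus control animals.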

Rattus norvegicus [9] = assay: Induction of Nqo1 gene expression in rat hepatic microsomes at 30 to 300 mg/kg, po QD for 7 days; assay type: organism-based, Liver; conditions: 168 h; method in brief: as §4
Rattus norvegicus [10] = assay: Induction of Ephx1 gene expression in rat hepatic microsomes at 30 to 300 mg/kg, po QD for 7 days; assay type: organism-based, Liver; conditions: 168 h; method in brief: as §4
Rattus norvegicus [11] = assay: Induction of CYP1A2 gene expression in po dosed rat hepatic microsomes administered po QD for 7 days; assay type: ADME, organism-based, Liver; conditions: 168 h; method in brief: as §4
Rattus norvegicus [12] = assay: Induction of CYP1A1 gene expression in po dosed rat hepatic microsomes administered po QD for 7 days; assay type: ADME, organism-based, Liver; conditions: 168 h; method in brief: as §5
Rattus norvegicus [13] = assay: Induction of Nqo1 gene expression in po dosed rat hepatic microsomes administered po QD for 7 days; assay type: organism-based, Liver; conditions: 168 h; method in brief: as §4
Rattus norvegicus [14] = assay: Induction of Ephx1 gene expression in po dosed rat hepatic microsomes administered po QD for 7 days; assay type: organism-based, Liver; conditions: 168 h; method in brief: as §4
[15] = Lipophilicity, log D of the compound at pH 7.4; assay type: physicochemical; conditions: buffer
[16] = Dissociation constant, pKa of the compound; assay type: physicochemical
CYP1A1 [17] = assay: Induction of CYP1A1 mRNA expression in Sprague-Dawley rat hepatic microsomes at 25 mg/kg, po QD for 4 days relative to control; assay type: ADME, organism-based, Liver; conditions: read-out: FC
Method in brief: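 Male CD rats (226–325 g, n = 3) were dosed by oral gavage once daily for 4 days as a 1% w/v aqueous methylcellulose suspension (3–6 mg/mL, 5 mL/kg). At the end of the study, a left lateral liver lobe section was placed in RNALater and homogenised in TRIzol. RNA was purified, DNase-treated and converted to cDNA, and Cyp1a1 was read on low-density TaqMan arrays.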

CYP1A2 [18] = assay: Induction of CYP1A2 mRNA expression in Sprague-Dawley rat hepatic microsomes at 25 mg/kg, po QD for 4 days relative to control; assay type: ADME, organism-based, Liver; conditions: read-out: FC
[19] = Cmax in Sprague-Dawley rat at 25 mg/kg, po QD measured on day 1; assay type: ADME, organism-based; parameters: dose 25 mg/kg, route oral; conditions: in vivo
Method in brief: (§6)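 Male CD rats (226−325 g), n = 3, given the compound once daily by oral gavage for 4 days. Vehicle was 1% (w/v) methylcellulose aq suspension at 3−6 mg/mL, dosed at 5 mL/kg (target 15−30 mg/kg). Tail vein blood was taken on days 1 and 4 up to 24 h postdose. Blood was diluted 1:1 with water, extracted by acetonitrile protein precipitation and analysed by LC−MS/MS against calibration standards in diluted blood.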

[20] = Cmax in Sprague-Dawley rat at 25 mg/kg, po QD measured on day 4; assay type: ADME, organism-based; parameters: dose 25 mg/kg, route oral; conditions: in vivo; method in brief: as §6
[21] = AUC in Sprague-Dawley rat at 25 mg/kg, po QD measured on day 1; assay type: ADME, organism-based; conditions: in vivo; method in brief: as §6
[22] = AUC in Sprague-Dawley rat at 25 mg/kg, po QD measured on day 4; assay type: ADME, organism-based; conditions: in vivo; method in brief: as §6
Rattus norvegicus [23] = assay: Dose normalized AUC in Sprague-Dawley rat at 25 mg/kg, po QD measured on day 1; assay type: ADME, organism-based; conditions: in vivo; method in brief: as §6
Rattus norvegicus [24] = assay: Dose normalized AUC in Sprague-Dawley rat at 25 mg/kg, po QD measured on day 4; assay type: ADME, organism-based; conditions: in vivo; method in brief: as §6
[25] = Oral bioavailability in CD rat at 3 mg/kg; assay type: ADME, organism-based; conditions: in vivo
Method in brief: (§7)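 Male CD rats cannulated in the femoral and jugular veins, n = 3, crossover design. Day 1: 1 h iv infusion at 1 mg/kg (0.2 mg/mL in ≤5% DMSO/≥95% 10% Kleptose in saline, 5 mL/kg/h). Day 2: oral gavage at 3 mg/kg (0.6 mg/mL in 1% methylcellulose, 5 mL/kg). Blood assayed by LC–MS/MS after acetonitrile precipitation.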

[26] = Half life in CD rat at 1 mg/kg, iv; assay type: ADME, organism-based; conditions: in vivo
Method in brief: (§8)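 Male CD rats carried femoral vein (dosing) and jugular vein (sampling) cannulae and recovered at least 2 days. They received a 1 h iv infusion at 5 mL kg−1 h−1, target 1 mg/kg, at 0.2 mg/mL in DMSO/10% Kleptose in saline (≤5%:≥95%). pH was adjusted to 8.0 if needed and the solution filtered. Definitive studies used n = 3 in crossover; others used single animals.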

[27] = Volume of distribution at steady state in CD rat at 1 mg/kg, iv; assay type: ADME, organism-based; conditions: in vivo, read-out: Vdss; method in brief: as §7
[28] = Blood clearance in CD rat at 1 mg/kg, iv; assay type: ADME, organism-based; method in brief: as §8
Rattus norvegicus [29] = assay: Induction of CYP1A2 mRNA expression in rat hepatic microsomes at 20 mg/kg, po QD for 4 days relative to control; assay type: ADME, organism-based, Liver; conditions: microsomes, 96 h
Method in brief: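 Male CD rats (226–325 g), n = 3, given test compound by oral gavage once daily for 4 days. Vehicle was 1% w/v methylcellulose aqueous suspension (3–6 mg/mL, 5 mL/kg); target dose 15–30 mg/kg. Liver from the left lateral lobe was put in RNALater, then TRIzol extraction and cDNA conversion; Cyp1a analysed on low-density arrays.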

Rattus norvegicus [30] = assay: Induction of CYP1A1 mRNA expression in rat hepatic microsomes at 20 mg/kg, po QD for 4 days relative to control; assay type: ADME, organism-based, Liver; conditions: microsomes, 96 h
Method in brief: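 Male CD rats, n = 3, received the compound once daily by oral gavage for 4 days in 1% methylcellulose suspension at 5 mL/kg. At necropsy a left lateral liver lobe section was stored in RNALater on ice. Tissue was TRIzol-homogenized, RNA purified, DNased and converted to cDNA. Cyp1a1 was read on low density arrays and expressed relative to control.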

Hepatocyte [31] = assay: as §2; assay type: ADME, cell-based; conditions: 10 µM
Hepatocyte [32] = assay: as §3; assay type: ADME, cell-based; conditions: 10 µM

## CC(C)Oc1ccc(-c2nc(-c3cccc4c3OCCN(CCCC(=O)O)C4)no2)cc1Cl
CYP1A2 [1]
  fold induction at 10 min, 5 µM: 1.1
CYP1A2 [2]
  fold induction at 10 µM: 0.6
CYP1A2 [3]
  fold induction at 168 h: 8
CYP1A1 [4]
  fold induction at 168 h: 75
CYP1A2 [5]
  fold induction at 10 µM: 3
CYP1A1 [6]
  fold induction at 10 µM: 5
Rattus norvegicus [7]
  Activity: Toxic
CYP1A1 [8]
  fold induction at 168 h: 10000
Rattus norvegicus [9]
  Activity: Toxic
Rattus norvegicus [10]
  Activity: Toxic
Rattus norvegicus [11]
  Activity: Dose-dependent effect
Rattus norvegicus [12]
  Activity: Dose-dependent effect
Rattus norvegicus [13]
  Activity: Dose-dependent effect
Rattus norvegicus [14]
  Activity: Dose-dependent effect

## Cc1c(-c2noc(-c3ccc(OC(C)C)c(C#N)c3)n2)ccc2c1CCN(C[C@H](O)CO)CC2
[15]
  logD: 2.36
[16]
  pKa: 8.4
CYP1A1 [17]
  fold induction at 96 h: 215
CYP1A2 [18]
  fold induction at 96 h: 2.2
[19]
  Cmax: 730 ng/mL
[20]
  Cmax: 870 ng/mL
[21]
  AUC: 13200 ng·h/mL
[22]
  AUC: 15600 ng·h/mL
Rattus norvegicus [23]
  AUC/dose: 31 kg·min/L
Rattus norvegicus [24]
  AUC/dose: 38 kg·min/L

## Cc1c(-c2noc(-c3ccc(OC(C)C)c(C#N)c3)n2)ccc2c1OCCN(C(CO)CO)C2
[25]
  bioavailability: 69%
[26]
  half-life: 60 min
[27]
  Vd: 4 L/kg
[28]
  clearance: 54 mL/min/kg
[15]
  logD: 2.86
[16]
  pKa: 6.3
CYP1A1 [17]
  fold induction at 96 h: 40
CYP1A2 [18]
  fold induction at 96 h: 2
[19]
  Cmax: 870 ng/mL
[20]
  Cmax: 1140 ng/mL
[21]
  AUC: 8840 ng·h/mL
[22]
  AUC: 12600 ng·h/mL
Rattus norvegicus [23]
  AUC/dose: 22 kg·min/L
Rattus norvegicus [24]
  AUC/dose: 30 kg·min/L

## CC(C)Oc1ncc(-c2nc(-c3cccc4c3OCCNC4CCCC(=O)O)no2)cc1Cl (stereo in doubt; 7)
Rattus norvegicus [29]
  fold change (FC): 1
Rattus norvegicus [30]
  fold change (FC): 1
Hepatocyte [31]
  fold change (FC): 8
Hepatocyte [32]
  fold change (FC): 32
